In ChEMBL document CHEMBL1127608, “Non-peptide fibrinogen receptor antagonists. 2. Optimization of a tyrosine template as a mimic for Arg-Gly-Asp” (J Med Chem, 1994):
pIC50: −log10 of the molar value. Peptide text beside a SMILES is read from it.

What was measured:
[1] = biological target: T1, Integrin alpha-IIb/beta-3 (Homo sapiens, UniProt P05106+P08514); assay: Inhibition of platelet aggregation by change in light transmittance at 300 uM; assay type: functional
How it was run: (§1)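 Human gel-filtered platelets at 2 × 10^8/mL were mixed with 0.1 mg/mL human fibrinogen, 1 mM CaCl2 and compound, then aggregated with 10 µM ADP. Light transmittance was compared between control and treated samples.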

[2] = biological target: T1, Integrin alpha-IIb/beta-3; assay: Inhibition of platelet aggregation as the concentration necessary to inhibit the change in light.; assay type: functional; how it was run: as §1
Target sequence in this assay (P05106 27-788 limits assumed): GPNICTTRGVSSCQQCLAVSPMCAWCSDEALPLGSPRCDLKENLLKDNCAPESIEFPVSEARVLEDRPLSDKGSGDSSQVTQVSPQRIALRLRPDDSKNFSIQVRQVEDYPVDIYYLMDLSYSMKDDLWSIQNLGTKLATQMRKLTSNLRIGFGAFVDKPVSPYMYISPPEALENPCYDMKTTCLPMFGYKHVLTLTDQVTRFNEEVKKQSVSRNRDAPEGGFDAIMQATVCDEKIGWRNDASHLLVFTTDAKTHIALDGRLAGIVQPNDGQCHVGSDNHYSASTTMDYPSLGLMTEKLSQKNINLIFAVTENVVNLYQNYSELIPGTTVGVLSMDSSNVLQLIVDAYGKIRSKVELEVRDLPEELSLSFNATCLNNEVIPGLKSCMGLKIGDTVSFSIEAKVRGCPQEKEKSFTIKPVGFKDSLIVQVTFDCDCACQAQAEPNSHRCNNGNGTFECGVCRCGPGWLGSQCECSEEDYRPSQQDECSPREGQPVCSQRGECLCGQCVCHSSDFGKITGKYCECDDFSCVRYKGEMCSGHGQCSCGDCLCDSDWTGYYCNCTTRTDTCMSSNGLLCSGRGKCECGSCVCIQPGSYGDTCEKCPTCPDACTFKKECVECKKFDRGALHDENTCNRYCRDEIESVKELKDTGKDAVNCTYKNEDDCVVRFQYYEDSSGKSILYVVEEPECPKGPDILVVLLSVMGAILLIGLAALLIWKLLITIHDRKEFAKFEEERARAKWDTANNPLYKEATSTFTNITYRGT
Target sequence in this assay (P08514 32-887 limits assumed): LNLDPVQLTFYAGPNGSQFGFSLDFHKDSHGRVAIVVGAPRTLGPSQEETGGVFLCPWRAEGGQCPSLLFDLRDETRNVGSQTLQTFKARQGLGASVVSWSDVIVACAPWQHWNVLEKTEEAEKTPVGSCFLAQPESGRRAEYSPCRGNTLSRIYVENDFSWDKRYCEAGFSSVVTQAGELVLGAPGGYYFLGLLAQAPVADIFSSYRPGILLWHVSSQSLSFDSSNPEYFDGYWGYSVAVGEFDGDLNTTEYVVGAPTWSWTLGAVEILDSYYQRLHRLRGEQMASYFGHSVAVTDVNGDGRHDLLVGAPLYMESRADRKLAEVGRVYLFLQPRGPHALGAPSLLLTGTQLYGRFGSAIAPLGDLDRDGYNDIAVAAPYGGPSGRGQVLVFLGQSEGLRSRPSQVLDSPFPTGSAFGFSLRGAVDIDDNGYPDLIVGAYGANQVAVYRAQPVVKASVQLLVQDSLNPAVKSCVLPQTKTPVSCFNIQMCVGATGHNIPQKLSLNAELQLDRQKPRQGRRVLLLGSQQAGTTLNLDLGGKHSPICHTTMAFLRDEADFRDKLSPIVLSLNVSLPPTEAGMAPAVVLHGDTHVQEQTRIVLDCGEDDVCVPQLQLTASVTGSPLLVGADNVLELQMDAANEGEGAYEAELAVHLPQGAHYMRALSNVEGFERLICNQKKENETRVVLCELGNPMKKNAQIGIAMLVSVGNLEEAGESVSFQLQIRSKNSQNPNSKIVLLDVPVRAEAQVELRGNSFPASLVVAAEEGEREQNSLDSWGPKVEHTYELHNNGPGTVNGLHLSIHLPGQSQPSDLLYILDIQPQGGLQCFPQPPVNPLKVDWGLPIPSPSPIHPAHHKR
Target sequence in this assay (P08514 891-1039 limits assumed): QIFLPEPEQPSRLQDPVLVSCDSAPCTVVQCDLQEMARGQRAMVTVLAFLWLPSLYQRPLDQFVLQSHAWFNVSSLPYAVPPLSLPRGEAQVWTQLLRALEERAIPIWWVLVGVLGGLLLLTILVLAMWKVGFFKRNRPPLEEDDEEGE

Integrin alpha-V/beta-3 [3] = biological target: T2, Integrin alpha-V/beta-3 (Homo sapiens, UniProt P05106+P06756); assay: Inhibition of human umbilical vein endothelial cell adhesion to fibrinogen; assay type: functional, cell-based
T2 sequence (P05106 27-788 limits assumed): as the sequence (P05106 27-788 limits assumed) above
T2 sequence (P06756 31-889 limits assumed): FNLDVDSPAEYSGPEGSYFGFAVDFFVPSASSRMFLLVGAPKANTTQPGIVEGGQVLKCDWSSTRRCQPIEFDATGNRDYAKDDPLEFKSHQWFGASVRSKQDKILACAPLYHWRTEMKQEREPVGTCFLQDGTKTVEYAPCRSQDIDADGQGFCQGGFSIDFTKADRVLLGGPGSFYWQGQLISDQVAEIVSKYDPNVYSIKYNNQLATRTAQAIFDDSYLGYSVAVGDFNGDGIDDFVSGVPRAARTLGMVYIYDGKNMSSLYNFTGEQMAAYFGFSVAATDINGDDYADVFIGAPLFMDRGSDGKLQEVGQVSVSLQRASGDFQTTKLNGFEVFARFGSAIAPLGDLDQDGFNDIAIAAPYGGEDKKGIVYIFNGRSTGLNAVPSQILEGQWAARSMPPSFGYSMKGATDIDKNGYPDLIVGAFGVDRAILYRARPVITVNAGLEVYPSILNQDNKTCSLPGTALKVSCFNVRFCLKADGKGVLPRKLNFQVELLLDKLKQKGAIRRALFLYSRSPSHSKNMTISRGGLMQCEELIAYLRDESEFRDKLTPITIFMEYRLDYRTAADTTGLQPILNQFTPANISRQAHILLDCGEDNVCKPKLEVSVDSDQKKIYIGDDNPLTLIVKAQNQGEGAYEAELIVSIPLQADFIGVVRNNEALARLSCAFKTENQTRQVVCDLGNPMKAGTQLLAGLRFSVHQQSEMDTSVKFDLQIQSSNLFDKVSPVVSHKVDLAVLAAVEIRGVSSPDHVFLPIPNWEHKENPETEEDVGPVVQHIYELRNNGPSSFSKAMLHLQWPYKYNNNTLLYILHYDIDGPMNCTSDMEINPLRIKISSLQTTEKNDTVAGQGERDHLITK
T2 sequence (P06756 891-1048 limits assumed): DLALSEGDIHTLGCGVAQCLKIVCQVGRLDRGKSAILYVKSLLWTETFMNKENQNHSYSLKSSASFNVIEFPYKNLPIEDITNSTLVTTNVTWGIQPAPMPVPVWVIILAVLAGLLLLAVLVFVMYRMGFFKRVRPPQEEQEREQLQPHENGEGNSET

Integrin alpha-V/beta-3 [4] = biological target: T2, Integrin alpha-V/beta-3; assay: Inhibition of human umbilical vein endothelial cell adhesion to vitronectin; assay type: functional, cell-based
[5] = (§2) Inhibition of human umbilical vein endothelial cell adhesion to fibronectin; assay type: functional, cell-based
Integrin alpha-5/beta-1 = Integrin alpha-5/beta-1 (Homo sapiens, UniProt P05556+P08648); assay: as §2; assay type: functional, cell-based
Chain of Integrin alpha-5/beta-1 (P05556 21-798 limits assumed): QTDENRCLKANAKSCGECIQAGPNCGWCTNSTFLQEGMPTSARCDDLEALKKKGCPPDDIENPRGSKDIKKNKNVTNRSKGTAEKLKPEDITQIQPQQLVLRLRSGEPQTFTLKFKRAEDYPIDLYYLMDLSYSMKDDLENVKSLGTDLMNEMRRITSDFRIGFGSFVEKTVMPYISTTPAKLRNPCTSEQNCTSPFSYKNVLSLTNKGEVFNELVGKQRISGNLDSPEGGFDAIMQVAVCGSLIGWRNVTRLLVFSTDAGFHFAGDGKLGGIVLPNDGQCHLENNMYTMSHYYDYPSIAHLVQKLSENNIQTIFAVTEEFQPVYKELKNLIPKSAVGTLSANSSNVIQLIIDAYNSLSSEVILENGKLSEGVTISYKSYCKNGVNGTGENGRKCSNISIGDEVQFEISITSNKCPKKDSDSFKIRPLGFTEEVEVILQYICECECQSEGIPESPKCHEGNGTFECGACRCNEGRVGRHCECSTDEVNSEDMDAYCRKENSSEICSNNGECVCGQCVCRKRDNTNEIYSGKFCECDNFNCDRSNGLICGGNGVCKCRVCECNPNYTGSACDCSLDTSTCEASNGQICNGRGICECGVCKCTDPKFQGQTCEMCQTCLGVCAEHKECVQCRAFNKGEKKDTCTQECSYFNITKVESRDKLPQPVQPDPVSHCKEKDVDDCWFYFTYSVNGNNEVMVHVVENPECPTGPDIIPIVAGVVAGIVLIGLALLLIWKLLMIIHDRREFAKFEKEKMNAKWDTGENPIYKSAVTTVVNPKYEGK
Chain of Integrin alpha-5/beta-1 (P08648 42-894 limits assumed): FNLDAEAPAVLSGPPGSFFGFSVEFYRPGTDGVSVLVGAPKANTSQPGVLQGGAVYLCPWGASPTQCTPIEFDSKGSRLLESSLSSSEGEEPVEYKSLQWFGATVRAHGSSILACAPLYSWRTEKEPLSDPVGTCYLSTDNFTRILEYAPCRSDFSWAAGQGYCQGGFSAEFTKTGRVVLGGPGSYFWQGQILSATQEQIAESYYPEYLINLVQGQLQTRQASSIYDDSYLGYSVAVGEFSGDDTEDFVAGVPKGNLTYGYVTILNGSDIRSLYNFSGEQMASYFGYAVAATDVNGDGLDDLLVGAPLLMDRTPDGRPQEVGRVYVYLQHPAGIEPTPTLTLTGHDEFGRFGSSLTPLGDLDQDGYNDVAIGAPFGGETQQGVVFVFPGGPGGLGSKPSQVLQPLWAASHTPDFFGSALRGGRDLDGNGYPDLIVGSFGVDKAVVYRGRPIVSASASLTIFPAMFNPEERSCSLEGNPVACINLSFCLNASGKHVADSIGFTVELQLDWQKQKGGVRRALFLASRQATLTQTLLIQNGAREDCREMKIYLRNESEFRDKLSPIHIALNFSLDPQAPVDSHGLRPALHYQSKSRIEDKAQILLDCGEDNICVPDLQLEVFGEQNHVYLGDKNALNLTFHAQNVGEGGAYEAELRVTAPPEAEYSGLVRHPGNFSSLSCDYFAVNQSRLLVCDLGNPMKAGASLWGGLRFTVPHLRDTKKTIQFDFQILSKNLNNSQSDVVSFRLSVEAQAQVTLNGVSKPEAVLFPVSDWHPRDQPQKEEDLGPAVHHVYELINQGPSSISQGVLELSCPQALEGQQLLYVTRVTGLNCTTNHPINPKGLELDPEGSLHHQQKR
Chain of Integrin alpha-5/beta-1 (P08648 895-1049 limits assumed): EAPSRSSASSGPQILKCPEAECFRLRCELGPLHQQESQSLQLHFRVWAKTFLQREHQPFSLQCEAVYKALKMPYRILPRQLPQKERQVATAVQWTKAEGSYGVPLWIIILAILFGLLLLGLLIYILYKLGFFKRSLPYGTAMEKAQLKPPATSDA

Compound	pIC50 [2]	pIC50 (Integrin alpha-V/beta-3 [3])	pIC50 (Integrin alpha-V/beta-3 [4])	also measured
NCCCCCCOc1ccc(CCC(=O)O)cc1				inhibition [1]: 12%
O=C(N[C@@H](Cc1ccc(OCCCCC2CCNCC2)cc1)C(=O)O)OCc1ccccc1	6.59	3.80	4.25	pIC50 [5]: 3.52
CCCCS(=O)(=O)N[C@@H](Cc1ccc(OCCCCC2CCNCC2)cc1)C(=O)O [TIROFIBAN]			4.21	
CC(C)(C)NCC(O)COc1ccc(C[C@H](NC(=O)OCc2ccccc2)C(=O)O)cc1 (stereo partly drawn)		< 3.52	< 3.52	pIC50 [5]: < 3.52
NC(N)=NCCC[C@H](N)C(=O)NCC(=O)N[C@@H](CC(=O)O)C(=O)N[C@@H](Cc1c[nH]c2ccccc12)C(=O)O (H-RGDW-OH)		4.47	4.85	pIC50 (Integrin alpha-5/beta-1): 4.57
O=C(O)[C@H](Cc1ccc(OCCCCC2CCNCC2)cc1)NS(=O)(=O)Cc1ccccc1	7.74			

Continued, in another order:

pIC50 [2]	pIC50 (Integrin alpha-V/beta-3 [3])	pIC50 (Integrin alpha-V/beta-3 [4])	Compound	also measured
4.59			NCCCCCCOc1ccc(C[C@H](NC(=O)OCc2ccccc2)C(=O)O)cc1	
6.11	3.48	3.82	CCCCS(=O)(=O)N[C@@H](Cc1ccc(OCCCCCCN)cc1)C(=O)O	pIC50 (Integrin alpha-5/beta-1): < 3.30
	3.50	3.83	NCCCCCCCOc1ccc(C[C@H](NC(=O)OCc2ccccc2)C(=O)O)cc1	pIC50 (Integrin alpha-5/beta-1): < 3.35
7.46			CCCCCC(=O)N[C@@H](Cc1ccc(OCCCCC2CCNCC2)cc1)C(=O)O	
5.10			NCCCCCCOc1ccc(C[C@H](NC(=O)CCc2ccccc2)C(=O)O)cc1	
